In ChEMBL document CHEMBL1135416, “Nonpeptide bradykinin B2 receptor antagonists: conversion of rodent-selective bradyzide analogues into potent, orally-active human bradykinin B2 receptor antagonists” (J Med Chem, 2002):
≈ marks a conversion by molar mass, not a printed value.

Assays:
B2 bradykinin receptor [1] = biological target: T1, B2 bradykinin receptor (Rattus norvegicus, UniProt P25023); assay: Inhibition of specific binding of [3H]-BK (1 nM) to rat Bradykinin receptor B2 by 50% in NG108-15 cell membranes; parameters: species or system Membrane
T1 sequence (P25023 whole entry): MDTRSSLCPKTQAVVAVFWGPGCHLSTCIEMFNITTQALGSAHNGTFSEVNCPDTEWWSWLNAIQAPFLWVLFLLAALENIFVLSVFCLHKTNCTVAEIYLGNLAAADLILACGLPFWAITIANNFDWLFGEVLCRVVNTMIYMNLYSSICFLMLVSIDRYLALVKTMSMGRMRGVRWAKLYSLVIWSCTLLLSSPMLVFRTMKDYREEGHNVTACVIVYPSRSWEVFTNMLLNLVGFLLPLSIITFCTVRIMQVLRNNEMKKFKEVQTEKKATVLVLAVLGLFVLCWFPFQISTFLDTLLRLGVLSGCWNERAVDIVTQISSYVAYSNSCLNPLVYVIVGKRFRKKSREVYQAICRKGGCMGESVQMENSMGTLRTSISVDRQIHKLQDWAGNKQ
Summary of the method: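 NG108-15 cell membranes (rodent B2) were diluted to about 0.3 mg/mL protein in 25 mM potassium phosphate pH 6.5 with 1 mM EGTA, 0.1 mM bacitracin, chymostatin and BSA. [3H]BK was 1 nM and nonspecific binding was set with 10 µM BK. Incubation was 60 min at 4 °C, followed by PEI-soaked GF/B filtration, a cold phosphate pH 6.5 wash and scintillation counting. Ki was derived from IC50 (Cheng–Prusoff). Data are mean ± SEM of ≥3 experiments in triplicate.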

B2 bradykinin receptor [2] = biological target: T2, B2 bradykinin receptor (Homo sapiens, UniProt P30411); assay: Displacement of [3H]BK (1 nM) from human Bradykinin receptor B2 expressed in Cos-7 cells; format: cell-based
T2 sequence (P30411 whole entry): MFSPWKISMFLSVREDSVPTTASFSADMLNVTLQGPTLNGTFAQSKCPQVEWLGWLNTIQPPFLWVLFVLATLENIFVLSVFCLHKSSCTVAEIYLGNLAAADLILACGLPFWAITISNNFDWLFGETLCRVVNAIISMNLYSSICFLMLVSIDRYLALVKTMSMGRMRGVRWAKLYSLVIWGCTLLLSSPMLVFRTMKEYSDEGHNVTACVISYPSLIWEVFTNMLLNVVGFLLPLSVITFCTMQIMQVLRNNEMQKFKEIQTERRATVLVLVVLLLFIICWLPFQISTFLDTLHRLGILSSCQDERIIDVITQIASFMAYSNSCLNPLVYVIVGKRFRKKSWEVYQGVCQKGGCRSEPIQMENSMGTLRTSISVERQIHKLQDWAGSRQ
Summary of the method: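 [3H]BK was 1 nM and nonspecific binding was set with 10 µM BK. Incubation was 60 min at 4 °C, then GF/B filtration, a cold 50 mM Tris pH 7.4 wash and counting. Ki was derived from IC50 (Cheng–Prusoff). Data are mean ± SEM of ≥3 triplicate experiments.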

[3] = Solubility at pH 7.4; format: physicochemical; conditions: buffer
B2 bradykinin receptor [4] = biological target: T1, B2 bradykinin receptor; assay: Inhibition of Bradykinin receptor B2-mediated contractions of rat uterus smooth muscle; format: functional, tissue-based
B2 bradykinin receptor [5] = biological target: T1, B2 bradykinin receptor; assay: Inhibition of increase in [Ca2+] efflux from NG108-15 cells caused by activation of rat Bradykinin receptor B2; format: functional, cell-based
B2 bradykinin receptor [6] = biological target: T2, B2 bradykinin receptor; assay: Antagonism of the [Ca2+] efflux actions of the human Bradykinin receptor B2 (SK-N-SH neuroblastoma); format: functional
B2 bradykinin receptor [7] = biological target: T2, B2 bradykinin receptor; assay: Antagonism of the [Ca2+] efflux actions of the human Bradykinin receptor B2 (WI38 fibroblasts); format: functional
Rattus norvegicus [8] = species: Rattus norvegicus; assay: Reversal of turpentine-induced mechanical […] in rats; format: functional
Summary of the method: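 Rats received an intraplantar injection of 50 µL turpentine/paraffin (1:1) into the left hind paw. Three days later, compound or vehicle was given orally or iv, and the paw withdrawal threshold (mean of two readings) was taken 1 h later. ED50 was the dose giving 50% of maximum reversal. Efficacy was the maximum reversal as % of the pre-turpentine threshold.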

Rattus norvegicus [9] = species: Rattus norvegicus; assay: Reversal of FCAT-induced mechanical […] in rats; format: functional
Summary of the method: (§1)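 Female Sprague-Dawley rats (100-120 g) under light enflurane received 100 µL FCA into one knee. Three to six days later, each hind paw was placed on a pressure transducer with the uninjected leg bearing 100 g, and the load tolerated by the injected leg was read half-hourly. Compounds were given after three control readings. The response was expressed as % maximal reversal (100% = equal load on both legs).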

B2 bradykinin receptor [10] = biological target: T2, B2 bradykinin receptor; assay: Antagonism of the [Ca2+] efflux actions of human Bradykinin receptor B2 (SK-N-SH neuroblastoma); format: functional
B2 bradykinin receptor [11] = biological target: T2, B2 bradykinin receptor; assay: Antagonism of the [Ca2+] efflux actions of human Bradykinin receptor B2 (WI38 fibroblasts); format: functional
Rattus norvegicus [12] = species: Rattus norvegicus; assay: Oral efficacy against FCAT-induced mechanical […] in rats; format: functional; summary of the method: as §1
Rattus norvegicus [13] = species: Rattus norvegicus; assay: Duration of action (excess) in FCAT-induced mechanical […] in rats; format: functional

| Structure (SMILES) | Ki (B2 bradykinin receptor [1]) [nM] | Ki (B2 bradykinin receptor [2]) [nM] | further results |
| --- | --- | --- | --- |
| CN(C)CCCN(C)CCNC(=O)[C@@H]1CCCN1S(=O)(=O)c1ccc(N/N=C(\S)NC(c2ccccc2)c2ccccc2)c([N+](=O)[O-])c1 | 0.023 | 119 |  |
| CN(C)CCCN(C)CCCNC(=O)[C@@H]1CCCN1S(=O)(=O)c1ccc(N/N=C(\S)NC(c2ccccc2)c2ccccc2)c([N+](=O)[O-])c1 | 0.31 | 95 |  |
| CN(C)CCN(C)CCNC(=O)[C@@H]1CCCN1S(=O)(=O)c1ccc(NNC(=O)NC(c2ccccc2)c2ccccc2)c(Cl)c1 | 7.3 |  |  |
| CN(C)CCN(C)CCNC(=O)[C@@H]1CCCN1S(=O)(=O)c1ccc(N/N=C(\S)NC(c2ccccc2Cl)c2ccccc2Cl)c([N+](=O)[O-])c1 | 5.46 | 34.1 |  |
| CN(C)CCN(C)CCNC(=O)[C@@H]1CCCN1S(=O)(=O)c1ccc(NNC(=S)NC2c3ccccc3CCc3ccccc32)c([N+](=O)[O-])c1 | 14.5 | 4.67 |  |
| CN(C)CCCN(C)CCNC(=O)[C@@H]1CCCN1S(=O)(=O)c1ccc(N/N=C(\S)NC2c3ccccc3-c3ccccc32)c([N+](=O)[O-])c1 |  | 645 |  |
| CN(C)CCN(C)CCNC(=O)c1cccn1S(=O)(=O)c1ccc(N/N=C(\S)NC2c3ccccc3CCc3ccccc32)c([N+](=O)[O-])c1 | 64.5 | 1.47 |  |
| CN(C)CCN(C)CCNC(=O)[C@@H]1CCCN1S(=O)(=O)c1ccc(NNC(=S)NC(c2ccccc2)c2ccccc2)c([N+](=O)[O-])c1 |  | 772 | ED50 (Rattus norvegicus [12]): 0.84 µmol/kg; Time (Rattus norvegicus [13]): 4 h |

The remaining compounds from weak to strong by Ki (B2 bradykinin receptor [2]), led by results:

| Ki (B2 bradykinin receptor [1]) [nM] | Ki (B2 bradykinin receptor [2]) [nM] | Structure (SMILES) | further results |
| --- | --- | --- | --- |
|  | 1430 | CN(C)CCN(C)CCNC(=O)[C@H]1CCCN1S(=O)(=O)c1ccc(NNC(=S)NC(c2ccccc2)c2ccccc2)c([N+](=O)[O-])c1 |  |
|  | 253 | CN(C)CCCN(C)CCNC(=O)c1cccn1S(=O)(=O)c1ccc(NNC(=O)NC2c3ccccc3CCc3ccccc32)c(Cl)c1 |  |
|  | 237 | CN(C)CCN(C)CCNC(=O)c1cccn1S(=O)(=O)c1ccc(NNC(=S)NC(c2ccccc2)c2ccccc2)c([N+](=O)[O-])c1 |  |
| 176 | 2.79 | CN(C)CCCN(C)CCNC(=O)c1cccn1S(=O)(=O)c1ccc(NNC(=O)NC2c3ccccc3CCc3ccccc32)c([N+](=O)[O-])c1 | solubility [3]: 400 µg/mL (≈ 569 µM); IC50 (B2 bradykinin receptor [4]): 1.9 nM; IC50 (B2 bradykinin receptor [5]): 141 nM; IC50 (B2 bradykinin receptor [6]): 12 nM; IC50 (B2 bradykinin receptor [7]): 55 nM; ED50 (Rattus norvegicus [8]): 0.32 µmol/kg; ED50 (Rattus norvegicus [9]): 0.027 µmol/kg |
| 10.7 | 0.79 | CN(C)CCCN(C)CCNC(=O)[C@@H]1CCCN1S(=O)(=O)c1ccc(NNC(=O)NC2c3ccccc3CCc3ccccc32)c([N+](=O)[O-])c1 | IC50 (B2 bradykinin receptor [4]): 2.4 nM; IC50 (B2 bradykinin receptor [5]): 105 nM; IC50 (B2 bradykinin receptor [10]): 91 nM; IC50 (B2 bradykinin receptor [11]): 17 nM; ED50 (Rattus norvegicus [8]): 0.11 µmol/kg; ED50 (Rattus norvegicus [9]): 0.043 µmol/kg |
